Legend:
Oxytocin receptor = target: T1, Oxytocin receptor (Rattus norvegicus, UniProt P70536); test: Inhibition of radioligand [3H]oxytocin binding at the oxytocin (OT) receptor in rat uterine tissue
T1 sequence (P70536 whole entry): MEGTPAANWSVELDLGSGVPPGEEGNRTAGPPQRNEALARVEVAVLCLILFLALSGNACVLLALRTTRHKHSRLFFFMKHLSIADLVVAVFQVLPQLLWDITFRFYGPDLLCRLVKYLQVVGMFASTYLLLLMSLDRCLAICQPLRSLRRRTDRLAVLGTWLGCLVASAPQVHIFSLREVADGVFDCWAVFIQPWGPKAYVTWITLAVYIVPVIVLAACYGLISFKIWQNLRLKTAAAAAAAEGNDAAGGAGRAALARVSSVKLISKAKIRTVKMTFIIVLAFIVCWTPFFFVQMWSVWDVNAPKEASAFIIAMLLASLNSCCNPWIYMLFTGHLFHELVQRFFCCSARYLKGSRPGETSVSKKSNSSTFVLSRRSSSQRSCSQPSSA
Procedure, shortened: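 Uteri taken from rats given diethylstilbestrol dipropionate (0.3 mg/kg ip, 18–24 h before), crude membranes. 1 nM [3H]OT (30–60 Ci/mmol), equilibrium 60 min at 22 °C in 50 mM Tris-HCl, 5 mM MgCl2, 0.1% BSA, pH 7.4. Nonspecific binding with 1 mM unlabeled OT. Filtered on glass fiber. Initial single-concentration screen, then IC50 from seven concentrations by linear regression.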

Vasopressin V1 receptor = Vasopressin V1 receptor (Rattus norvegicus, UniProt P48974+P30560); test: Inhibition of radioligand [3H]AVP binding to the vasopressin V1 receptor in rat liver tissue
Procedure, shortened: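 Crude membranes from male rat liver (V1 sites) competed with 1 nM [3H]AVP (80–90 Ci/mmol). Equilibrium 30 min, 30 °C, buffer 100 mM Tris-HCl, 5 mM MgCl2, 0.1% BSA, 50 μM PMSF, 50 μg/mL bacitracin, pH 8.0. 10 μM unlabeled AVP for nonspecific binding. Filtration through glass-fiber filters. IC50 from linear regression over seven concentrations.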

Vasopressin V2 receptor = Vasopressin V2 receptor (Rattus norvegicus, UniProt Q00788); test: Inhibition of radioligand [3H]-AVP binding to the vasopressin V2 receptor in rat kidney tissue
Procedure, shortened: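 [3H]AVP (80–90 Ci/mmol) at 2 nM competed on crude membranes from male rat kidney medulla (V2 sites). Equilibrium 30 min at 30 °C in 100 mM Tris-HCl, 5 mM MgCl2, 0.1% BSA, 50 μM PMSF, 50 μg/mL bacitracin, pH 8.0. Nonspecific binding with 10 μM unlabeled AVP. Glass-fiber filtration. IC50 by linear regression of % inhibition vs log concentration, seven concentrations.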

Chain of Vasopressin V2 receptor (Q00788 whole entry): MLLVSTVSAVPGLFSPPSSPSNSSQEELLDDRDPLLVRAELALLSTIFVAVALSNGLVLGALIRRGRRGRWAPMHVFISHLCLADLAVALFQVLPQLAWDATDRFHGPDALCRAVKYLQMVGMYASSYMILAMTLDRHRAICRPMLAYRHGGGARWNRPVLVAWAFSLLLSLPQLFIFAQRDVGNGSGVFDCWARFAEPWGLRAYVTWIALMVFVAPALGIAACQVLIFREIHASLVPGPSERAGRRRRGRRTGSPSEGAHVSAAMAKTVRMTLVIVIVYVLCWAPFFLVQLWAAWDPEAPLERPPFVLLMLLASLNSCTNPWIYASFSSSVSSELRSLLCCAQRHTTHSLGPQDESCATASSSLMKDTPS

Structure (SMILES)	IC50 (Oxytocin receptor)	IC50 (Vasopressin V1 receptor)	IC50 (Vasopressin V2 receptor)
CC1(C)[C@@H]2CC[C@@]1(CS(=O)(=O)N1CCC3(CCc4ccccc43)CC1)[C@@H](NC(=O)[C@H](CCC(N)=O)NC(=O)CCN)C2	6.3 nM	490 nM	1800 nM
Cc1[nH]cnc1C(=O)N[C@H]1C[C@H]2CC[C@]1(CS(=O)(=O)N1CCC3(CCc4ccccc43)CC1)C2(C)C	150 nM	> 3000 nM	> 3000 nM
CC1(C)[C@@H]2CC[C@@]1(CS(=O)(=O)N1CCC3(CCc4ccccc43)CC1)[C@@H](N1C(=O)C3CC(O)CN3C1=O)C2 (some centres not stated)	20 nM	500 nM	3200 nM
CC1(C)[C@@H]2CC[C@@]1(CS(=O)(=O)N1CCC3(C=Cc4ccccc43)CC1)[C@@](O)(CNC(=O)Cc1c[nH]cn1)C2	45 nM	> 300 nM	> 3000 nM
CC1(C)[C@@H]2CC[C@@]1(CS(=O)(=O)N1CCC3(C=Cc4ccccc43)CC1)[C@@](O)(CNC(=O)Cc1ccccn1)C2	81 nM	830 nM	4700 nM
CC1(C)[C@@H]2CC[C@@]1(CS(=O)(=O)N1CCC3(CCc4ccccc43)CC1)[C@H](N)C2	6500 nM	> 10000 nM	> 10000 nM
CC1(C)[C@@H]2CC[C@@]1(CS(=O)(=O)N1CCC3(C=Cc4ccccc43)CC1)[C@@](O)(CNC(=O)c1ccccn1)C2	180 nM	1100 nM	3600 nM
CC1(C)[C@@H]2CC[C@@]1(CS(=O)(=O)N1CCC3(CCc4ccccc43)CC1)[C@@H](N1C(=O)NC(CCS(C)(=O)=O)C1=O)C2 (some centres not stated)	2.6 nM	110 nM	660 nM
CC1(C)[C@@H]2CC[C@@]1(CS(=O)(=O)N1CCC3(C=Cc4ccccc43)CC1)C1(CNC(=O)O1)C2 (some centres not stated)	> 1000 nM	> 10000 nM	> 10000 nM
CC1(C)[C@@H]2CC[C@@]1(CS(=O)(=O)N1CCC3(C=Cc4ccccc43)CC1)[C@@](O)(CNC(=O)C(N)CCS(C)(=O)=O)C2 (some centres not stated)	110 nM	3700 nM	9200 nM
CC1(C)[C@@H]2CC[C@@]1(CS(=O)(=O)N1CCC3(CCc4ccccc43)CC1)[C@@H](NC(=O)C(CCS(C)(=O)=O)NC(=O)Cc1c[nH]cn1)C2 (some centres not stated)	1.2 nM	440 nM	280 nM
CC1(C)[C@@H]2CC[C@@]1(CS(=O)(=O)N1CCC3(CCc4ccccc43)CC1)[C@](O)(CNC(=O)C(N)CS(C)(=O)=O)C2 (some centres not stated)	40 nM	1100 nM	3000 nM
CC1(C)[C@@H]2CC[C@@]1(CS(=O)(=O)N1CCC3(C=Cc4ccccc43)CC1)[C@](O)(CN)C2	10000 nM	100000 nM	100000 nM
CC1(C)[C@@H]2CC[C@@]1(CS(=O)(=O)N1CCC3(CCc4ccccc43)CC1)[C@@H](NC(=O)c1ccncc1)C2	190 nM	> 1000 nM	> 10000 nM
CC1(C)[C@@H]2CC[C@@]1(CS(=O)(=O)N1CCC3(C=Cc4ccccc43)CC1)[C@@](O)(CNC(=O)C1CCCNC1)C2 (some centres not stated)	110 nM	> 300 nM	5100 nM
CC1(C)[C@@H]2CC[C@@]1(CS(=O)(=O)N1CCC3(CCc4ccccc43)CC1)[C@@H](N)C2	30000 nM	> 10000 nM	> 10000 nM
CC1(C)[C@@H]2CC[C@@]1(CS(=O)(=O)N1CCC3(CCc4ccccc43)CC1)[C@@H](NC(=O)C[C@]13C[C@H]4C[C@H](C[C@H](C4)C1)C3)C2	12000 nM	> 10000 nM	> 10000 nM
CC1(C)[C@@H]2CC[C@@]1(CS(=O)(=O)N1CCC3(C=Cc4ccccc43)CC1)[C@@](O)(CCNC(=O)c1ccncc1)C2	79 nM	> 1000 nM	> 1000 nM
CC1(C)[C@@H]2CC[C@@]1(CS(=O)(=O)N1CCC3(C=Cc4ccccc43)CC1)[C@@](O)(CNC(=O)NC1CCCCC1)C2	170 nM	950 nM	18000 nM
CC1(C)[C@H]2CC[C@]1(CS(=O)(=O)N1CCC3(CCc4ccccc43)CC1)[C@@H](NC(=O)Cc1c[nH]cn1)C2	10000 nM	> 3000 nM	> 3000 nM

Structure (SMILES)	IC50 (Oxytocin receptor)	IC50 (Vasopressin V1 receptor)	IC50 (Vasopressin V2 receptor)
CCC(C)(C)C(=O)NCC[C@@]1(O)C[C@H]2CC[C@]1(CS(=O)(=O)N1CCC3(C=Cc4ccccc43)CC1)C2(C)C	45 nM	2300 nM	13000 nM
CC1(C)[C@@H]2CC[C@@]1(CS(=O)(=O)N1CCC3(CCc4ccccc43)CC1)[C@@H](NC(=O)N(CCc1c[nH]cn1)CCS(C)(=O)=O)C2	16 nM	700 nM	1900 nM
Cn1cnc(CC(=O)NC(CCS(C)(=O)=O)C(=O)N[C@H]2C[C@H]3CC[C@]2(CS(=O)(=O)N2CCC4(CCc5ccccc54)CC2)C3(C)C)c1 (some centres not stated)	0.7 nM	1200 nM	490 nM
CC1(C)[C@@H]2CC[C@@]1(CS(=O)(=O)N1CCC3(CCc4ccccc43)CC1)[C@@H](NC(=O)CCC1CCCNC1)C2 (some centres not stated)	30 nM	710 nM	5200 nM
Cn1cncc1CC(=O)N[C@@H](CCC(N)=O)C(=O)N[C@H]1C[C@H]2CC[C@]1(CS(=O)(=O)N1CCC3(CCc4ccccc43)CC1)C2(C)C	2.3 nM	> 300 nM	> 300 nM
CCOC(=O)CCC(=O)N[C@H]1C[C@H]2CC[C@]1(CS(=O)(=O)N1CCC3(CCc4ccccc43)CC1)C2(C)C	240 nM	16000 nM	13000 nM
CC1(C)[C@@H]2CC[C@@]1(CS(=O)(=O)N1CCC3(C=Cc4ccccc43)CC1)[C@@](O)(CC(=O)O)C2	800 nM	78000 nM	70000 nM
CC1(C)[C@@H]2CC[C@@]1(CS(=O)(=O)N1CCC3(C=Cc4ccccc43)CC1)/C(=N\O)C2	650 nM	10000 nM	> 10000 nM
CC1(C)[C@@H]2CC[C@@]1(CS(=O)(=O)N1CCC3(CCc4ccccc43)CC1)[C@@H](NC(=O)NCCc1c[nH]cn1)C2	68 nM	4700 nM	14000 nM
CC(=O)NCC[C@@]1(O)C[C@H]2CC[C@]1(CS(=O)(=O)N1CCC3(C=Cc4ccccc43)CC1)C2(C)C	150 nM	2700 nM	30000 nM
CC1(C)[C@@H]2CC[C@@]1(CS(=O)(=O)N1CCC3(CCc4ccccc43)CC1)[C@@H](NC(=O)C1CCCCC1)C2	650 nM	10000 nM	> 10000 nM
CC1(C)[C@@H]2CC[C@@]1(CS(=O)(=O)N1CCC3(CCc4ccccc43)CC1)[C@@H](NC(=O)Cc1ccccc1)C2	250 nM	2700 nM	46000 nM
CC1(C)[C@@H]2CC[C@@]1(CS(=O)(=O)N1CCC3(CCc4ccccc43)CC1)[C@@H](N1C(=O)CN(Cc3nn[nH]n3)C1=O)C2	49 nM	2000 nM	4400 nM
CC1(C)[C@@H]2CC[C@@]1(CS(=O)(=O)N1CCC3(CCc4ccccc43)CC1)[C@@H](N1C(=O)NC(Cc3c[nH]cn3)C1=O)C2 (mixture of isomers)	15 nM	580 nM	1500 nM
CC1(C)[C@@H]2CC[C@@]1(CS(=O)(=O)N1CCC3(CCc4ccccc43)CC1)[C@@H](NC(=O)NC1CN3CCC1CC3)C2 (single isomer, unassigned; isomer A)	47 nM	1700 nM	8700 nM
CC1(C)[C@@H]2CC[C@@]1(CS(=O)(=O)N1CCC3(CCc4ccccc43)CC1)[C@@H](N1C(=O)NC(Cc3c[nH]cn3)C1=O)C2 (single isomer, unassigned; isomer A)	16 nM	600 nM	2000 nM
CC1(C)[C@@H]2CC[C@@]1(CS(=O)(=O)N1CCC3(CCc4ccccc43)CC1)[C@@H](NC(=O)NC1CN3CCC1CC3)C2 (single isomer, unassigned; isomer B)	37 nM	2100 nM	11000 nM
CC1(C)[C@@H]2CC[C@@]1(CS(=O)(=O)N1CCC3(CCc4ccccc43)CC1)[C@@H](NC(=O)C(CCS(C)(=O)=O)c1c[nH]cn1)C2 (single isomer, unassigned; isomer B)	11 nM	2200 nM	3300 nM
CC1(C)[C@@H]2CC[C@@]1(CS(=O)(=O)N1CCC3(CCc4ccccc43)CC1)[C@@H](NC(=O)C(CCS(C)(=O)=O)c1c[nH]cn1)C2 (stereo in doubt)	11 nM	1500 nM	2900 nM
